The target of this assay is T1, Retinoic acid receptor beta (Homo sapiens, UniProt P10826).
T1 sequence (P10826 whole entry): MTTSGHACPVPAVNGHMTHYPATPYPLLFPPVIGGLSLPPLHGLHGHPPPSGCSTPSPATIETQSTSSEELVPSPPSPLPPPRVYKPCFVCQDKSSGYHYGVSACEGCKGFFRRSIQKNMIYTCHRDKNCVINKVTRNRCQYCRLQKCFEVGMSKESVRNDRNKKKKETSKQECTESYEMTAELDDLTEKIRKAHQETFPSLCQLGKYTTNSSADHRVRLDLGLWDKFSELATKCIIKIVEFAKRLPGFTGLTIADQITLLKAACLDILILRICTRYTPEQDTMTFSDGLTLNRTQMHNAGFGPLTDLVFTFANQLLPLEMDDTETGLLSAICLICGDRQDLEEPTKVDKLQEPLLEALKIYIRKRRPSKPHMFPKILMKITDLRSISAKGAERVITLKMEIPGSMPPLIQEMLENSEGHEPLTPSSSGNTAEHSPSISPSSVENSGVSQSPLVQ
In words: Transcriptional activation of Retinoic acid receptor RAR beta. Details: species or system Cercopithecidae. Summed up:
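CV-1 cells transiently cotransfected with the receptor construct and a reporter gene, with induced transcription measured. Activity is normalized to all-trans RA. EC50 is the concentration giving 50% of maximal observed response, from a single experiment in triplicate.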

In the case of `CC1(C)CCC(C)(C)c2cc(Sc3ccc(C(=O)O)cc3)ccc21`, the concentration for a half-maximal effect (EC50) worked out at 570 nM.

The values above are taken from ChEMBL document CHEMBL1129630, “Synthesis and structure-activity relationships of retinoid X receptor selective diaryl sulfide analogs of retinoic acid” (J Med Chem, 1996).
